Compound activity as filed in PubChem BioAssay.
Compounds with a hit are over-represented: about 4.3% of the library has one in this group of screens.
CAL PDZ FP-1 = CAL PDZ peptide-binding inhibitors, primary screen, biochemical, fluorescence polarization, Cer-tagged CAL PDZ, HTS. Golgi-associated PDZ and coiled-coil motif-containing protein (Homo sapiens), Q9HD26. 330,000 tested, 0.02% active. purified CAL PDZ, TMR-peptide fluorescence polarization, 1 h. inhibition, % at 20 µM;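 active means highest replicate inhibition of at least 40%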;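 further: plate controls were DMSO neutral control wells for no effect and unlabeled competitor peptide control wells for full effect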
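material = purified tagged CAL PDZ domain construct (CerCALP) | compound dosing = 20 µM, one dose | times = 1 h at RT | measured by = fluorescence polarization from S- and P-plane intensities, G-factor corrected | read-out = inhibition from polarization loss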
CAL PDZ FP-2 = untagged CAL PDZ binding inhibitors, primary screen, biochemical, fluorescence polarization, HTS | Golgi-associated PDZ and coiled-coil motif-containing protein (Homo sapiens), Q9HD26 | purified CAL PDZ, TMR-peptide fluorescence polarization, 1 h | inhibition, % at 24.9 µM | 300,000 tested, 0.92% active;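 active means mean inhibition of at least 30% with at least half of replicates also reaching 30%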;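 further: 0% = DMSO neutral control and 100% = excess unlabeled competitor peptide PRC23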
ALR inh = inhibitors of human ALR sulfhydryl oxidase, primary screen, biochemical, H2O2 detection, HRP-luminol luminescence, single point; purified ALR, DTT oxidation; 290,000 tested, 3.8% active; AID 485317, 2010; FAD-linked sulfhydryl oxidase ALR (Homo sapiens), P55789; inhibition, % (concentration not given with the values);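 active means mean replicate inhibition above about 79%, with every replicate also reaching it, limit read from the data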
Target sequence (P55789 whole entry, looked up): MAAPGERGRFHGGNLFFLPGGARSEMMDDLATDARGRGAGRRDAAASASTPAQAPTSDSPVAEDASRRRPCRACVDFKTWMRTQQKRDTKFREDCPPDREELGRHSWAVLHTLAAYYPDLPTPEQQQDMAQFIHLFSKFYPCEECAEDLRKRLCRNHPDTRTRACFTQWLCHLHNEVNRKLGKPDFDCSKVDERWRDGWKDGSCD
Dyrk1A ADPGlo = rat Dyrk1A kinase inhibitors, primary screen, biochemical, single point, plate reader. Dual specificity tyrosine-phosphorylation-regulated kinase 1A (Rattus norvegicus), Q63470. ADP-Glo luminescence, NFATc1 peptide. 310,000 tested, 0.43% active. AID 504441, 2011. inhibition, % at 12.5 µM; in the data active means inhibition above about 50%;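 further: plate controls were vehicle with enzyme for no effect and no enzyme for full effect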
Rtt109 HAT inh = inhibitors of C. albicans Rtt109/Vps75 HAT, primary screen, biochemical, ThioGlo CoA-SH fluorescence, plate reader. 330,000 tested, 0.16% active. AID 540336, 2011. purified Rtt109/Vps75, 4 h. Histone acetyltransferase RTT109 (Candida albicans (strain SC5314 / ATCC MYA-2876)), …. inhibition, % at 34.9 µM;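 active means inhibition of at least 50% in every replicate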
Target sequence (Q5AAJ8 whole entry, looked up): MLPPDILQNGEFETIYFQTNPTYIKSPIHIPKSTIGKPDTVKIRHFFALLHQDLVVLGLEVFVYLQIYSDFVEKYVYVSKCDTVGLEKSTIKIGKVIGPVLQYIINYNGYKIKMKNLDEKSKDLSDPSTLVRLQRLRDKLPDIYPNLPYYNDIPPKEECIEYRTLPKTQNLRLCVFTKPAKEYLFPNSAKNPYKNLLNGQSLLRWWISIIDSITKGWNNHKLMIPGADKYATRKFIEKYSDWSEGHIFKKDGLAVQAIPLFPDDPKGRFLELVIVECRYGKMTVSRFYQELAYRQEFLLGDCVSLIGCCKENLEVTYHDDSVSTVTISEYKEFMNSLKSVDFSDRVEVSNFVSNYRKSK
The depositor's hits bear a star; u = inconclusive; x = no result given.

SMILES | CAL PDZ FP-1 | CAL PDZ FP-2 | ALR inh | Dyrk1A ADPGlo | Rtt109 HAT inh
CCOc1cc(/C=C2/N=C(C)C(C(=O)OC)=C2O)ccc1O | 0.2 | x | 99.3* | 2.7 | 15.5
Cn1ncc(Cl)c1C(=O)N1CCN(c2ccc(F)cc2)CC1 | -0.8 | -3.6 | 26.0 | 0.5 | -1.3
COc1ccccc1/C=C/C=N/Nc1cccc(C(=O)O)c1 | 0.5 | -3.4 | 98.5* | 4.4 | 6.3
CN(C)c1ccc(/C=N/NC(=O)c2ccnn2C)cc1 | -1.1 | 8.6 | 98.6* | -9.0 | 0.6
O=C(Nc1ccc(Br)cc1)C1CCN(C(=O)c2ccco2)CC1 | -2.5 | -5.4 | -7.0 | -1.1 | -8.1
O=C(N/N=C/c1ccc(O)cc1O)/C(=C/c1ccccc1)CCO | -2.3 | -0.3 | 81.0* | -0.1 | -4.1
CN(C(=O)CN1CCN(c2ccccc2F)CC1)C1CCCc2ccccc21 (stereo not drawn) | -1.3 | -1.8 | 0.7 | -7.1 | -4.4
O=C(c1c(F)cccc1F)N1CCN=C1SCc1ccccc1 | -2.1 | -3.9 | 4.6 | 15.6 | -2.4
CCOC(=O)Cc1nn2c(=O)cc(C)nc2s1 | 0.2 | -2.1 | 93.2* | -2.1 | 3.7
COc1ccc(-n2c(SCC(=O)N(C)C3CCS(=O)(=O)C3)nc3ccc(O)cc3c2=O)cc1OC (stereo not drawn) | -0.2 | -2.7 | 67.6 | 0.9 | -2.9
Cc1ccccc1NC(=O)CCNS(=O)(=O)c1ccc2c(c1)CCC(=O)N2 | -3.1 | -8.8 | -3.5 | -5.9 | -11.4
O=C(Nc1nncs1)C1CC(=O)N(C2CCCC2)C1 (stereo not drawn) | 0.6 | -4.8 | 1.4 | 3.4 | -20.6
Cc1ccccc1-n1nc(-c2cccnc2)cc1C(=O)NN | -2.1 | 0.4 | x | 8.6 | 5.4
CCOC(=O)Cn1cncc1-c1ccc([N+](=O)[O-])cc1 | 0.3 | 8.2 | 97.3* | 5.7 | 5.9
CC(=O)Nc1ccc(NC(=O)c2c(C)c(-c3ccccc3)nc3ccccc23)cc1 | -0.6 | -3.4 | -22.1 | 4.0 | 0.7
COc1cc(OCC(=O)NC(C)C)cc2c1C(=O)O[C@@H](C)CCCC(=O)CCCCC2 | x | 46.3* | -0.2 | -5.2 | -3.9
O=C(CN1CCOc2ccccc21)NC1CCN(Cc2ccccc2)CC1 | 0.2 | x | 87.2* | 2.9 | 9.3
Cc1ccc(N=c2sc(C)c(C)n2C)cc1 | -1.5 | -0.1 | 99.2* | -1.0 | -4.8
C/C(=N\Nc1ccc(F)cc1)c1ccc(N2CCOCC2)c(F)c1 | -1.5 | -5.0 | 4.5 | -4.4 | 14.8
C=CCn1c(=NC(=O)CN2C(=O)CCC2=O)sc2cc(S(N)(=O)=O)ccc21 | -1.3 | -3.7 | 98.5* | -5.7 | 9.0
CN1CCN(S(=O)(=O)c2cccc(C(=O)Nc3ccccc3N3CCCC3)c2)CC1 | -2.4 | -2.9 | 49.3 | 0.0 | 1.0
COc1ccc(N2CCN(C(=O)c3ccc(C)c(Cl)c3)CC2)cc1 | -0.7 | -2.0 | 13.2 | -0.9 | 30.5
CC(Nc1ccccc1)c1cc(Cl)ccc1O (stereo not drawn) | -0.2 | 0.4 | 98.9* | 1.8 | 15.3
OCCN(CCO)CC(O)CN1c2ccccc2Sc2ccccc21 (stereo not drawn) | x | 1.0 | 98.7* | 3.2 | -7.0
Cc1ccc(C(=O)NN2CCOCC2)cc1 | -0.5 | 0.3 | 98.2* | -6.6 | 8.8
SMILES | CAL PDZ FP-1 | CAL PDZ FP-2 | ALR inh | Dyrk1A ADPGlo | Rtt109 HAT inh
Cc1cc(S(=O)(=O)Nc2cc(C)c(O)c(C)c2)c(C)s1 | -2.4 | x | 77.4* | -13.5 | -5.6
CC(C)OCC1CC(CC(=O)Nc2ccc([N+](=O)[O-])cc2)C(=O)O1 (stereo not drawn) | 0.4 | -4.0 | 8.4 | -3.2 | -1.2
COc1cc2c(cc1OC)CN(C1CC(=O)N(c3c(C)cccc3C)C1=O)CC2 (stereo not drawn) | -0.2 | -1.6 | x | x | -1.0
Cc1c(NC(C)c2ccccc2O)c(=O)n(-c2ccccc2)n1C (stereo not drawn) | 0.8 | -0.8 | 54.4 | 3.2 | -3.2
CC(C)(C)[C@H]1COC(=O)[C@H](NC(=O)OCC2c3ccccc3-c3ccccc32)C/C=C\C[C@@H](CC(=O)N[C@@H](CO)Cc2ccccc2)C(=O)N1 | -0.5 | -5.4 | -0.4 | 3.0 | 5.0
CCCCNC(=O)CSc1nc2ccsc2c(=O)n1CCCC(=O)NCCc1ccc(S(N)(=O)=O)cc1 | -0.3 | x | -3.0 | 1.5 | -8.8
COC(=O)c1cn(NC(=O)Cc2cccc(OC)c2)c(=O)c2ccccc12 | -0.9 | 33.5* | -2.8 | -1.9 | -4.4
Cc1ccc(CCNC(=O)CS(=O)Cc2nc(-c3ccccc3Cl)oc2C)cc1 (stereo not drawn) | -1.7 | -3.4 | 98.7* | 3.9 | 20.3
COc1ccc(-c2nc(CSCC(=O)N3CCN(c4cccc(C)c4)C(C)C3)c(C)o2)cc1OC (stereo not drawn) | -0.5 | x | 99.3* | 4.6 | -0.3
Cc1cccc(C(=O)Nc2ccc(N3CCN(S(C)(=O)=O)CC3)cc2)c1 | -1.4 | 3.7 | -6.7 | 0.5 | 0.0
COCCN(CCOC)S(=O)(=O)c1ccc(C(=O)Nc2sc3c(c2C(N)=O)CCCCC3)cc1 | -0.2 | -2.0 | 90.6* | 0.9 | -1.7
COc1cccc(C(=O)N2CCC(C(=O)NCc3ccc(C)cc3)CC2)c1 | -0.1 | x | -4.6 | 10.1 | 1.7
COc1ccc(CNc2nc3ccccc3n2Cc2ccc(Cl)cc2)cc1OC | 0.4 | 0.1 | 5.1 | -5.1 | 8.5
C(=N\Nc1nc2ccccc2[nH]1)/c1ccccc1 | 1.9 | -0.4 | x | 10.1 | -2.4
COC(=O)CCC/C=C1/SCC(NC(=O)c2ccccc2)C1O (stereo not drawn) | -1.0 | x | 97.2* | 1.4 | 12.3
COc1ccc(N2CCN(CC(O)COc3cc(C)ccc3C)CC2)cc1 (stereo not drawn) | -0.8 | -3.5 | 9.0 | -4.1 | -2.9
COc1ccc(C2=NN(CC(=O)Nc3cc(C)ccc3C)C(=O)CC2)cc1 | -3.4 | -0.7 | x | -3.4 | -9.2
O=S(=O)(c1ccc(Cl)cc1)c1cc(O)ccc1O | -0.7 | 0.1 | 99.2* | -0.6 | -2.3
O=C(N/N=C/c1cccc(Oc2ccccc2)c1)c1ccncc1 | -2.1 | -8.1 | -2.2 | x | 3.1
COc1ccc([N+](=O)[O-])c(S(=O)(=O)c2ccc(Cl)cc2)n1 | -0.1 | x | 75.3* | 8.0 | 8.6
CCOC(=O)CC1CCCCN1C(=O)CCCn1nnnc1CN1CCOCC1 (stereo not drawn) | -1.4 | -2.2 | -0.1 | 19.5 | 1.2
O=C(CSc1nnc(-c2cccc(Br)c2)o1)N1CCOCC1 | -0.3 | -3.0 | -11.1 | -3.1 | -3.6
Cc1sc2nc(SCC(=O)Nc3ccc(S(N)(=O)=O)cc3)[nH]c(=O)c2c1C | 0.0 | 43.5* | -12.1 | 0.7 | 2.9
CN(C)c1ccc(CN(CC2CCCO2)C(=O)c2cccs2)cc1 (stereo not drawn) | -2.5 | -3.8 | 91.6* | -8.7 | -2.4
COc1cc(/C=C2/C(=O)NN(c3ccc(F)cc3)C2=O)cc(Cl)c1O | -0.3 | -7.1 | u | 1.3 | -2.0
